The nature of assay [1]: inhibitors of TNFa-induced NFkB p65 translocation, primary screen, imaging, HUVEC, MLSMR starter and 10KST1 sets (AID 438;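 active = inhibition above 20% together with a positive visual image hit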;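 also: compound added about 3h40 before a 20 min TNFalpha stimulation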;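 as to inhibition: signal is the nuclear over cytoplasmic p65 intensity ratio per well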). As to conditions: HUVEC TNFa-induced p65 nuclear translocation; cell count: measured here: nuclei count (cytotoxicity indicator), at 2.08 µM; inhibition: at 2 µM, stronger effect = higher value, 0% TNFa-plus-vehicle, 100% no-TNFa wells.
Assay [2] is described as follows: inhibitors of mutant huntingtin aggregation, primary screen, imaging, exon1htt(103Q)mCFP cells, high-content imaging (AID 483;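 active = visual image review flags a hit and inhibition of aggregation exceeds 20%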;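 also: compound exposure lasted 3 days before fixation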;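 as to nuclei count: percent of the per-plate median nuclei count of sample wells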). Particulars: exon1htt(103Q)mCFP cell line, aggregate imaging, at 2 µM; inhibition of aggregation: stronger effect = higher value; nuclei count: measured here: cell count, toxicity.
Assay [3] in a line: inhibitors of E-selectin induction by TNFa, primary screen, imaging, HUVEC, immunofluorescence, MLSMR starter and 10KST1 sets (AID 487;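 active = visually confirmed hit in the image check and inhibition above 20%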;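 as to inhibition: signal is fraction of cell area covered by stained E-selectin grains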;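 as to nuclei count: 100% = median nuclei count of all wells on the same plate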). As to conditions: HUVEC TNFalpha-induced E-selectin immunofluorescence imaging, at 2 µM; inhibition: stronger effect = higher value; nuclei count: measured here: cell number, toxicity.
The target in assay [4] is Voltage-gated potassium channel subunit beta-2 (Rattus norvegicus) (UniProt P62483). Kind of assay: KvBeta enzyme negative modulators, primary screen, biochemical, NADPH fluorescence (AID 622).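 Also: slope of raw intensity against log time taken from 70 to 1610 s.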 As to conditions: recombinant KvBeta, 4-cyanobenzaldehyde reduction, at 10 µM, stronger effect = higher value.
Assay [5] shares this target. Kind of assay: KvBeta positive modulators, primary screen, biochemical, NADPH fluorescence (AID 623;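 active = NADPH fluorescence slope more negative than the mean of all samples by about 3 SD, 99.7% confidence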;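 also: fluorescence intensity change per second fitted from 20 to 320 s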). As to conditions: Recombinant KvBeta, NADPH fluorescence decrease slope, 10 min; at 10 µM; stronger effect = lower value.
The target of assay [6] is Alpha-2C adrenergic receptor (Homo sapiens) (UniProt P18825). Kind of assay: modulators of alpha2C/GIRK thallium flux, primary screen, cell-based, HEK293 alpha2C/GIRK1/2 (AID 624;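 active = fluorescence slope after compound addition differing from the mean of all screened samples at 99.7% confidence, in either direction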;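 also: slope of fluorescence ratio to pre-addition baseline per second over 15 to 24 s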). As to conditions: thallium flux BTC fluorescence, at 10 µM, actives lie on both sides.
The nature of assay [7]: inhibitors of larval lipid processing in zebrafish, primary screen, whole organism, PED6 fluorescence, gall bladder and intestine (AID 686;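 active = a full or partial loss of lipid-probe fluorescence in the fish gall bladder, intestine or both, judged by eye; inactive = no fluorescence loss, or compound toxic to the fish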;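 also: signal comes from phospholipase A2 cleavage of quenched PED6 carried via bile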). As to conditions: Zebrafish larvae PED6 lipid processing, fluorescence scoring; screened at 20 µM (by protocol). An outline of the steps: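 Doses: 20 µM single dose. Test system: live zebrafish larvae aged 5-7 days, whole organism. Quantity: five larvae per well. Measured by: By-eye fluorescence microscopy. Reagent: ingested quenched lipid PED6 at 100 nM. Read-out: visual per-well fluorescence inhibition score. Times: overnight exposure of larvae to compound plus PED6.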

Assay [8] in a line: inhibitors of Sendai virus-induced IRF3 signaling, primary screen, TLR/RLR signaling modifier project, cell-based, Sendai virus stimulus, luciferase, 10K MLSCN set (AID 602276;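 active = inhibition at or above 50% at 10 µM; inactive = inhibition below 50%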;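 also: firefly luciferase from ISG56 promoter only with Renilla not read in this screen; 0% = Sendai virus plus DMSO and 100% = medium plus DMSO without virus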). Particulars: HEK293 RL24 IRF3 luciferase reporter, at 10 µM, stronger effect = higher value.
Assay [9] in a line: inhibitors of poly I:C-induced TLR3 signaling, primary screen, cell-based, poly I:C stimulus, luciferase, 10K MLSCN set (AID 602277;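 active = inhibition of the reporter signal at or above 50%; inactive = inhibition below 50%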). Particulars: HEK293-TLR3 RL24 IRF3 luciferase reporter, at 10 µM, stronger effect = higher value.

Activity calls are given as the source filed them.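 The calls were made as follows, unless noted: active = fluorescence slope higher than the sample average by over 3 SD (cut at about -0.22 in these data, passing the limit was not always enough); inactive = the rest.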

Chain of Voltage-gated potassium channel subunit beta-2 (Rattus norvegicus) (P62483 whole entry, looked up): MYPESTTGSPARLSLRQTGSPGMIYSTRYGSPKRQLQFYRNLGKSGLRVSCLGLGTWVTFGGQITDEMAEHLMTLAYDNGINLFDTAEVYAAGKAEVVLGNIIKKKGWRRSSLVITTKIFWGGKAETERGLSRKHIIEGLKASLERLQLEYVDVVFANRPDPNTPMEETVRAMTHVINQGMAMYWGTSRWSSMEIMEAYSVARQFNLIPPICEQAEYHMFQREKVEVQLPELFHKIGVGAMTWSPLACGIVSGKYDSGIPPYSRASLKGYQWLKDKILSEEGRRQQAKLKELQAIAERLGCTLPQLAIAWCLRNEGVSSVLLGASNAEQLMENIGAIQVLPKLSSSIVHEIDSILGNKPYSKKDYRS
Chain of Alpha-2C adrenergic receptor (Homo sapiens) (P18825 whole entry, looked up): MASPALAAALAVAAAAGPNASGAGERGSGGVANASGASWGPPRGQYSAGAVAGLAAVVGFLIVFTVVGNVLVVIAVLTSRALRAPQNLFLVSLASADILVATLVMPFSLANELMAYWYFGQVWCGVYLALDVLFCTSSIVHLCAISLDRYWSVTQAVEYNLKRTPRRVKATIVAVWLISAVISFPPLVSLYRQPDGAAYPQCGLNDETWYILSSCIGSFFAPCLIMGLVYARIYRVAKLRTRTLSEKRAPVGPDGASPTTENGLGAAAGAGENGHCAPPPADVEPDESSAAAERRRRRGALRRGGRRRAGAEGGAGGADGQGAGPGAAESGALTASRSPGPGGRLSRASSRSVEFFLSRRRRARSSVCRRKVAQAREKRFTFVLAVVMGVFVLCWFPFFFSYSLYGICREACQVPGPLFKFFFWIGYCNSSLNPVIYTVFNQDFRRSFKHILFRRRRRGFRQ

With `CCOC(=O)c1c(C)oc2ccc(NS(=O)(=O)c3ccc4c5c(cccc35)C(=O)N4)cc12`, in assay [1], the cell count was 429. For the same molecule, the inhibition was 6.5% (inactive) in assay [1], -185% (inactive) in [3], 21.2% (inactive) in assay [8] and 2.01% (inactive) in assay [9]. The inhibition of aggregation in assay [2] was -5.8% (inactive). Also, the nuclei count in [2] was 99%; in assay [3], 114%. The fluorescence slope in assay [4] was -0.223 (inactive). The NADPH fluorescence slope in assay [5] was -1.1e-05 (inactive). Also, the slope in assay [6] is 0.00563 (inactive). Also, the molecule was classed as inactive in assay [7].

Regarding `O=C(OC1CCc2ccccc2C1=O)c1ccccc1O` (stereo not drawn), in assay [1], the cell count stood at 304. For the same molecule, the inhibition is 3.8% (inactive) in assay [1], -86.8% (inactive) in [3], -5.07% (inactive) in assay [8] and -40.5% (inactive) in assay [9]. For the same molecule, the inhibition of aggregation in [2] is -0.1% (inactive). Also, the figures for the nuclei count in assay [2] and in assay [3] were 100% and 106%, respectively. In [4], the fluorescence slope is -0.386 (inactive). The NADPH fluorescence slope in assay [5] was -5.3e-05 (inactive). Moreover, the slope in assay [6] was 0.00569 (inactive). Also, in assay [7], the outcome was inactive.

In the case of `CC(C)(C)NC(=O)C(Cc1ccccc1)NS(=O)(=O)c1cccc2nsnc12` (stereo not drawn), the cell count in [1] worked out at 721. Besides, the inhibition in assay [1] is -19.8% (inactive); in assay [3], -49.9% (inactive); in assay [8], 3.22% (inactive); in assay [9], 8.45% (inactive). Moreover, the inhibition of aggregation in assay [2] is -37.6% (inactive). Moreover, the values for the nuclei count in assay [2] and in assay [3] were 113% and 112%, respectively. The fluorescence slope in [4] was -0.413 (inactive). Moreover, the NADPH fluorescence slope in [5] is 1.1e-05 (inactive). For the same molecule, the slope in assay [6] was 0.00438 (inactive). In addition, in assay [7], the outcome was inactive.

For `CC(Sc1n[nH]c(=O)[nH]c1=O)C(=O)OCc1ccccc1` (stereo not drawn), the cell count in assay [1] amounted to 281. Moreover, the inhibition was -2.5% (inactive) in assay [1], -83.4% (inactive) in [3], 14.4% (inactive) in assay [8] and 10.9% (inactive) in assay [9]. Further, the inhibition of aggregation in [2] is 10.6% (inactive). The results for the nuclei count in [2] and in assay [3] were 89.4% and 116%, respectively. The fluorescence slope in assay [4] is -0.305 (inactive). The NADPH fluorescence slope in [5] was -2.2e-05 (inactive). Further, the slope in [6] was 0.00608 (inactive). The molecule was called inactive in assay [7].

With `Cc1ccc(Cl)cc1N1CCN(C(=O)c2cn(C)c(=O)c3c2c2ccccc2n3C)CC1`, in [1], the cell count turned out to be 270. The inhibition in [1] was -3.3% (inactive); in assay [3], -33.6% (inactive); in assay [8], 16.1% (inactive); in assay [9], 28% (inactive). Besides, the inhibition of aggregation in assay [2] is 17.2% (inactive). The nuclei count came to 8% in [2] and 114% in [3]. Moreover, in assay [4], the fluorescence slope was -0.352 (inactive). The NADPH fluorescence slope in assay [5] was -2e-05 (inactive). In addition, in assay [6], the slope was 0.00673 (inactive). Further, the molecule was classed as inactive in assay [7].

Take `CCn1c(SCC(=O)Nc2ccc3c(c2)OCO3)nnc1-c1cnccn1`: the cell count in assay [1] was 542. The inhibition in assay [1] is -3.4% (inactive); in [3] it was -72.2% (inactive); in assay [8], 15.5% (inactive); in assay [9], 16.7% (inactive). The inhibition of aggregation in assay [2] is 1.7% (inactive). Besides, the results for the nuclei count in [2] and in [3] were 89.2% and 118%, respectively. Also, the fluorescence slope in [4] is -0.437 (inactive). In addition, the NADPH fluorescence slope in assay [5] is -5.6e-05 (inactive). In addition, the slope in assay [6] was 0.00469 (inactive). In assay [7], the molecule was classed as inactive.

As for `CC12CCC(C(=O)N3CCN(C(=O)C45CCC(C)(C(=O)O4)C5(C)C)CC3)(OC1=O)C2(C)C`, the cell count in [1] stood at 575. In addition, the inhibition was -8.7% (inactive) in assay [1], -42.4% (inactive) in [3], -54.1% (inactive) in assay [8] and 99.3% (active) in assay [9]. The inhibition of aggregation in [2] was -6.1% (inactive). For the same molecule, the values for the nuclei count in [2] and in assay [3] were 108% and 140%, respectively. Moreover, the fluorescence slope in [4] was -0.391 (inactive). Besides, the NADPH fluorescence slope in [5] was -7.7e-05 (inactive). Moreover, the slope in assay [6] is 0.00544 (inactive). In addition, the molecule was called inactive in assay [7].

For the molecule `Cc1ccc(-c2nn[nH]n2)cc1`, in [1], the cell count amounted to 334. Moreover, the inhibition in [1] was -7.1% (inactive); in [3], -4.4% (inactive); in [8], 4.2% (inactive); in [9], 10.7% (inactive). In addition, the inhibition of aggregation in [2] was -16.2% (inactive). For the same molecule, the results for the nuclei count in [2] and in assay [3] were 117% and 123%, respectively. The fluorescence slope in [4] is -0.474 (inactive). Moreover, the NADPH fluorescence slope in assay [5] was -3.8e-05 (inactive). Also, the slope in assay [6] was 0.00429 (inactive). For the same molecule, in assay [7], the molecule was called inactive.

As to `COc1ccccc1NC(=O)N(Cc1ccco1)Cc1cc2cccc(C)c2[nH]c1=O`, the cell count in assay [1] stood at 333. Moreover, the inhibition was -9.3% (inactive) in [1], 30.7% (inactive) in assay [3], 8.12% (inactive) in assay [8] and -0.891% (inactive) in [9]. In addition, the inhibition of aggregation in assay [2] is 18.6% (inactive). Besides, the nuclei count in assay [2] worked out at 105%; in assay [3] it was 89.2%. In addition, the fluorescence slope in [4] was -0.347 (inactive). Moreover, the NADPH fluorescence slope in [5] was -5.6e-05 (inactive). Further, the slope in [6] was 0.00419 (inactive). In addition, the molecule was classed as inactive in assay [7].

Regarding `O=C(O)c1ccc(CSc2ncn[nH]2)cc1`, in assay [1], the cell count is 352. Moreover, the inhibition was -2.9% (inactive) in [1], -14.9% (inactive) in assay [3], 6.95% (inactive) in assay [8] and 1.16% (inactive) in assay [9]. Further, the inhibition of aggregation in assay [2] is -12.6% (inactive). Further, the results for the nuclei count in [2] and in assay [3] were 108% and 114%, respectively. Also, the fluorescence slope in [4] is -0.42 (inactive). For the same molecule, in assay [5], the NADPH fluorescence slope is -2.8e-05 (inactive). The slope in assay [6] is 0.00649 (inactive). In addition, in assay [7], the call was inactive.

Take `O=C(Nc1ccon1)c1cccc(S(=O)(=O)N2CCCC2)c1`: in assay [1], the cell count was 307. For the same molecule, the inhibition is -2.7% (inactive) in assay [1], -11.9% (inactive) in assay [3], 13.5% (inactive) in assay [8] and 13.6% (inactive) in assay [9]. For the same molecule, the inhibition of aggregation in assay [2] was 21% (inactive). In addition, the figures for the nuclei count in assay [2] and in [3] were 86.7% and 102%, respectively. Besides, the fluorescence slope in assay [4] was -0.374 (inactive). In addition, the NADPH fluorescence slope in assay [5] is -1.7e-05 (inactive). In addition, the slope in [6] is 0.00556 (inactive). Besides, the result in assay [7] was inactive.

For `CCC(CCC(=O)Nc1cccc(C(=O)O)c1)C(=O)O` (stereo not drawn), the cell count in [1] was 506. The inhibition in [1] was 8.8% (inactive); in assay [3] it was 49.6% (inactive); in [8], 4.27% (inactive); in [9], -4.76% (inactive). Further, the inhibition of aggregation in assay [2] is 10.2% (inactive). The nuclei count in assay [2] was determined as 86.5%; in assay [3] it was 74.2%. In addition, the fluorescence slope in assay [4] was -0.448 (inactive). The NADPH fluorescence slope in assay [5] was -2.4e-05 (inactive). In addition, in assay [6], the slope is 0.00563 (inactive). In [7], the molecule was called inactive.

With `COc1ccc(OC)c(Nc2nc(-c3cccs3)cs2)c1`, the cell count in [1] came to 333. Also, the inhibition is 1.5% (inactive) in assay [1], -35.5% (inactive) in [3], 7.1% (inactive) in assay [8] and -5.46% (inactive) in assay [9]. Besides, the inhibition of aggregation in [2] is -9.1% (inactive). Also, the figures for the nuclei count in assay [2] and in [3] were 104% and 110%, respectively. Besides, the fluorescence slope in assay [4] was -0.444 (inactive). Further, in [5], the NADPH fluorescence slope is -6e-05 (inactive). Moreover, in assay [6], the slope is 0.00343 (inactive). Moreover, in assay [7], the outcome was “active; weak signal in gallbladder and intestine”.

In the case of `Cc1ccc(S(=O)(=O)N2CCN(c3nc(C)nc4sc(C)c(C)c34)CC2)cc1`, the cell count in assay [1] worked out at 345. Moreover, the inhibition in [1] is 10.5% (inactive); in assay [3], -191% (inactive); in assay [8], 5.42% (inactive); in assay [9] it was 4.33% (inactive). The inhibition of aggregation in assay [2] was -6.6% (inactive). Moreover, the nuclei count came out at 110% in [2] and 108% in [3]. Further, the fluorescence slope in assay [4] was -0.387 (inactive). Moreover, the NADPH fluorescence slope in assay [5] was -5.6e-05 (inactive). Besides, the slope in assay [6] is 0.0062 (inactive). The outcome in assay [7] was inactive.

Broadly, the inhibition is the relative decrease from the control value, in per cent.
